# pEC50: −log10 of the molar value.
# Molecular target: T1, Dickkopf-related protein 1 (Homo sapiens, UniProt O94907)
# T1 sequence (O94907 whole entry): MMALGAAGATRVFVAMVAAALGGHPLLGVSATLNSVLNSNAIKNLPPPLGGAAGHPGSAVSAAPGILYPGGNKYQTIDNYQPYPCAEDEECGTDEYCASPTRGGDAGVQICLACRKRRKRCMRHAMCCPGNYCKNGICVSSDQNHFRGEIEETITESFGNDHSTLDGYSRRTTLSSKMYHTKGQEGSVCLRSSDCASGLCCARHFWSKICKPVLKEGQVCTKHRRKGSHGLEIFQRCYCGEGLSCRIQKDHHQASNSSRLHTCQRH
# Assay: Inhibition of Dkk1-mediated Wnt/beta-catenin signaling in osteosarcoma cells assessed as potentiation of TCF-luciferase response
# In short: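 Cells were transfected with a TCF-luciferase response element plus a renilla standard as the control read-out. Agonism was read as increased luciferase light output relative to DMSO alone. EC50 values are the average of at least two experiments run in triplicate.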
row,Compound,pEC50
1,Cc1ccc(-c2ccnc(Nc3ccc(S(N)(=O)=O)cc3)n2)s1 [4-(4-(5-methylthiophen-2-yl)pyrimidin-2-ylamino)benzenesulfonamide],5.11
2,NS(=O)(=O)c1ccc(Nc2nccc(-c3ccc4ccccc4c3)n2)cc1 [4-(4-(naphthalen-2-yl)pyrimidin-2-ylamino)benzenesulfonamide],6.00
3,Cc1ccc(-c2ccnc(N(C)c3ccc(S(N)(=O)=O)cc3)n2)s1 [4-(methyl(4-(5-methylthiophen-2-yl)pyrimidin-2-yl)amino)benzenesulfonamide],5.01
4,CC(=O)NCC1CCN(c2nccc(-c3ccc4ccccc4c3)n2)CC1 [N-((1-(4-(naphthalen-2-yl)pyrimidin-2-yl)piperidin-4-yl)methyl)acetamide],5.72

# Further lines, results first:
row,pEC50,Compound
1,6.00,NC1CCN(c2nccc(-c3ccc4ccccc4c3)n2)CC1 [1-(4-(naphthalen-2-yl)pyrimidin-2-yl)piperidin-4-amine]
2,6.20,NCC1CCN(c2nccc(-c3ccc4ccccc4c3)n2)CC1 [(1-(4-(naphthalen-2-yl)pyrimidin-2-yl)piperidin-4-yl)methanamine]

# Reference: BindingDB's records for doi:10.1021/jm9014197 (Wyeth Research, 2009)
